Experimental data gathered from unrelated publications.
Each line is one published result; the experiments were not run side by side. Converted amounts (≈) assume the structure as drawn.

| SMILES | organism | test | system | setting | quantity | value |
| --- | --- | --- | --- | --- | --- | --- |
| O=C1NC(=S)N/C1=C\c1ccc(-c2ccc(N(c3ccccc3)c3ccccc3)cc2)cc1 | Bacillus cereus | microbial growth, broth dilution | ATCC10876 | – | MIC | > 1000 µg/mL |
| O=c1cc(-c2ccc(O)cc2)oc2cc(O)cc(O)c12 | Helicobacter pylori | microbial growth, broth dilution | – | 125 µg/mL | inhibition | 100% |
| O=C(O)CN1C(=O)/C(=C/c2ccc(-c3ccc(N(c4ccccc4)c4ccccc4)cc3)cc2)NC1=S | Bacillus cereus | microbial killing, broth dilution | ATCC10876 | – | MBC | 250 µg/mL (≈ 494 µM) |
| COc1cc(-c2cc(=O)c3c(O)cc(O)cc3o2)ccc1O | Helicobacter pylori | microbial growth, broth dilution | – | 62.5 µg/mL | inhibition | 100% |
| COc1c(N2C[C@@H]3CCCN[C@@H]3C2)c(F)cc2c(=O)c(C(=O)O)cn(C3CC3)c12 | Salmonella enterica | microbial growth | ATCC13311 TYPHIMURIUM | – | MIC90 | 0.49 µg/mL (≈ 1.22 µM) |
| CN[C@H](CC(C)C)C(=O)N[C@H]1C(=O)N[C@@H](CC(N)=O)C(=O)N[C@H]2C(=O)N[C@H]3C(=O)N[C@H](C(=O)N[C@H](C(=O)O)c4cc(O)cc(O)c4-c4cc3ccc4O)[C@H](O)c3ccc(c(Cl)c3)Oc3cc2cc(c3O[C@@H]2O[C@H](CO)[C@@H](O)[C@H](O)[C@H]2O[C@H]2C[C@](C)(N)[C@H](O)[C@H](C)O2)Oc2ccc(cc2Cl)[C@H]1O | Bacillus cereus | microbial growth, broth dilution | ATCC10876 | – | MIC | 0.98 µg/mL (≈ 0.676 µM) |
| CCN1CCN(c2cc3c(cc2F)c(=O)c(C(=O)O)cn3C2CC2)CC1 | Salmonella enterica | microbial growth | ENTERITIDIS | 20 h, pH 5.5 | MIC | 0.25 µg/mL (≈ 0.696 µM) |
| O=C(O)CN1C(=O)/C(=C/c2ccc(-c3ccc(N(c4ccccc4)c4ccccc4)cc3)c3ccccc23)SC1=S | Bacillus cereus | microbial killing, broth dilution | ATCC10876 | – | MBC | > 1000 µg/mL |
| Cc1cc(NS(=O)(=O)c2ccc(N)cc2)no1 | Salmonella enterica | microbial growth | F98, TYPHIMURIUM | 20 h, pH 7.2 | MIC | 64 µg/mL (≈ 253 µM) |
| O=c1cc(-c2ccc(O)c(O)c2)oc2cc(O)cc(O)c12 | Helicobacter pylori | microbial growth, broth dilution | – | 0.98 µg/mL | inhibition | 73.2% |
| O=C1NC(=S)S/C1=C\c1ccc(-c2ccc(N(c3ccccc3)c3ccccc3)cc2)c2ccccc12 | Bacillus cereus | microbial killing, broth dilution | ATCC10876 | – | MBC | > 1000 µg/mL |
| CCn1cc(C(=O)O)c(=O)c2ccc(C)nc21 | Salmonella enterica | microbial growth | – | 20 h, pH 7 | MIC | 2 µg/mL (≈ 8.61 µM) |
| O=C1NC(=S)N/C1=C\c1c2ccccc2c(-c2ccc(N(c3ccccc3)c3ccccc3)cc2)c2ccccc12 | Bacillus cereus | microbial growth, broth dilution | ATCC10876 | – | MIC | > 1000 µg/mL |
| CO/N=C(\C(=O)N[C@@H]1C(=O)N2C(C(=O)O)=C(CSC(=O)c3ccco3)CS[C@H]12)c1csc(N)n1 | Salmonella enterica | microbial growth | TYPHIMURIUM | 20 h, pH 7.2 | MIC | 1 µg/mL (≈ 1.91 µM) |
| O=C1NC(=S)N/C1=C\c1ccc(-c2ccc(N(c3ccccc3)c3ccccc3)cc2)c2ccccc12 | Bacillus cereus | microbial killing, broth dilution | ATCC10876 | – | MBC | > 1000 µg/mL |
| COc1cc([C@H]2OC[C@H]3[C@@H]2CO[C@@H]3c2cc(OC)c(O)c(OC)c2)cc(OC)c1O | Helicobacter pylori | microbial growth, broth dilution | – | 31.25 µg/mL | inhibition | 100% |
| [H]/N=C(/N)N[C@H]1[C@H](O)[C@@H](O)[C@H](O[C@@H]2O[C@@H](C)[C@](O)(C=O)[C@H]2O[C@@H]2O[C@@H](CO)[C@H](O)[C@@H](O)[C@@H]2NC)[C@@H](N/C(N)=N\[H])[C@@H]1O | Salmonella enterica | microbial growth | – | 20 h, pH 7.2 | MIC | 8 µg/mL (≈ 13.8 µM) |
| CC1(C)S[C@@H]2[C@H](NC(=O)[C@H](N)c3ccccc3)C(=O)N2[C@H]1C(=O)O | Salmonella enterica | microbial growth, agar dilution | ENTERITIDIS | 26.93 µM | inhibition | 100% |
| O=C(O)c1ccc(O)cc1 | Helicobacter pylori | microbial growth, broth dilution | – | 31.25 µg/mL | inhibition | 100% |
| C[C@@H](O)[C@H]1C(=O)N2C(C(=O)O)=C(S[C@@H]3CN[C@H](C(=O)N(C)C)C3)[C@H](C)[C@H]12 | Salmonella enterica | microbial growth, broth dilution | – | clinical isolate | MIC | ≤ 0.5 µg/mL |
| CO/N=C(\C(=O)N[C@@H]1C(=O)N2C(C(=O)O)=C(CSc3nc(=O)c(=O)[nH]n3C)CS[C@H]12)c1csc(N)n1 | Salmonella enterica | microbial growth | – | 20 h, pH 7 | MIC | 0.0625 µg/mL (≈ 0.113 µM) |
| COC(=O)c1ccc(O)cc1 | Helicobacter pylori | microbial growth, broth dilution | – | 125 µg/mL | inhibition | 100% |
| CC1(C)S[C@@H]2[C@H](NC(=O)[C@H](N)c3ccccc3)C(=O)N2[C@H]1C(=O)O | Salmonella enterica | microbial growth | ENTERITIDIS | 20 h, pH 5.5 | MIC | 1 µg/mL (≈ 2.86 µM) |
| O=C(O)CN1C(=O)/C(=C/c2c3ccccc3c(-c3ccc(N(c4ccccc4)c4ccccc4)cc3)c3ccccc23)NC1=S | Bacillus cereus | microbial killing, broth dilution | ATCC10876 | – | MBC | > 1000 µg/mL |
| O=C(O)c1cn(C2CC2)c2cc(N3CCNCC3)c(F)cc2c1=O | Salmonella enterica | microbial growth | ENTERITIDIS | 20 h, pH 7 | MIC | 0.0156 µg/mL (≈ 0.0471 µM) |
| CO[C@H]1O[C@H](COC(c2ccccc2)(c2ccccc2)c2ccccc2)[C@@H](OC(=O)c2ccc(C(C)(C)C)cc2)[C@H](OC(=O)c2ccc(C(C)(C)C)cc2)[C@H]1OC(=O)c1ccc(C(C)(C)C)cc1 | Bacillus cereus | microbial killing, broth dilution | – | – | MBC | 8 µg/mL (≈ 8.72 µM) |
